These results are taken from PMC4547606 (Bioorganic & medicinal chemistry, 2015).

Assay [1] deals with T1, human CB1 receptor (Homo sapiens, UniProt P21554). Kind of assay: CB1 calcium mobilization assay, antagonist. The class given is cell-based. The settings on record: ratio of CB1 IC50 values. In outline:
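CHO-RD-HGA16 cells stably expressing human CB1 were plated overnight (37°C, 5% CO2), then Calcium 5 dye-loaded for 45 min at 37°C in HBSS/20 mM HEPES/2.5 mM probenecid, pH 7.4. Test compound dilutions were pre-incubated 15 min at 37°C. CP55,940 at EC80 was added at 10 s, and fluorescence was read every 1 s for 90 s. IC50 came from three-parameter logistic fits; at least three independent experiments in duplicate.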
Background: Calcium flux is commonly read through the fluorescence of an indicator in the cells.

Assay [2] has as its target T1, human CB1 receptor. Kind of assay: CB1 calcium mobilization assay, modulation experiments. In kind it is cell-based. The settings on record: Figure 2. In outline:
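CHO-RD-HGA16 cells stably expressing human CB1, plated the day before and kept overnight at 37°C, 5% CO2. Loaded with Calcium 5 dye for 45 min at 37°C in HBSS, 20 mM HEPES, 2.5 mM probenecid, pH 7.4. Pre-treated 15 min at 37°C with one test compound concentration, then serial CP55,940 dilutions added at 10 s. Fluorescence read every 1 s for 90 s.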

For another assay, the target named is human CB2 receptor (Homo sapiens, UniProt P34972). Kind of assay: CB2 calcium mobilization assay, antagonist screen at 10 μM. In kind it is cell-based. The settings on record: read-out: CB2 % Inhibition of CP55,940, compound at 10 μM; percent inhibition of CP55,940 EC80 (100 nM); mean ± SEM, at least two independent experiments in duplicate.
Sequence of human CB2 receptor (P34972 whole entry): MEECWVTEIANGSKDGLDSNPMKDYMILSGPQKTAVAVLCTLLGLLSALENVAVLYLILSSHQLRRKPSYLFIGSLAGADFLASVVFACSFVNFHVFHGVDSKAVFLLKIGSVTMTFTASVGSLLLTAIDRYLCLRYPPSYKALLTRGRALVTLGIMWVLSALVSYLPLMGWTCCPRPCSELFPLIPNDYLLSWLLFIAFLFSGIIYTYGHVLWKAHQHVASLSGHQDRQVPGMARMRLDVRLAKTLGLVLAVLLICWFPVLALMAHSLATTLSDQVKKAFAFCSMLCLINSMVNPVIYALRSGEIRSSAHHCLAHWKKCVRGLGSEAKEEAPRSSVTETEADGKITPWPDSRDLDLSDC
Assay [3] deals with rats. As to conditions: cited from earlier work.
The subject of a further assay is over forty GPCRs. The settings on record: including GPCRs commonly involved in drug addictions; cited from earlier work.
Assay [4] deals with rats. As to conditions: cited from earlier work. The source holds these as a separate data set.
The test system of another assay is mice. As to conditions: cited from earlier work.

Structures are written as SMILES. Several values for one entry are separate records, joined by “and”; a condition that tells them apart may be missing. Equal values may be shown once.

T1 sequence (P21554 whole entry): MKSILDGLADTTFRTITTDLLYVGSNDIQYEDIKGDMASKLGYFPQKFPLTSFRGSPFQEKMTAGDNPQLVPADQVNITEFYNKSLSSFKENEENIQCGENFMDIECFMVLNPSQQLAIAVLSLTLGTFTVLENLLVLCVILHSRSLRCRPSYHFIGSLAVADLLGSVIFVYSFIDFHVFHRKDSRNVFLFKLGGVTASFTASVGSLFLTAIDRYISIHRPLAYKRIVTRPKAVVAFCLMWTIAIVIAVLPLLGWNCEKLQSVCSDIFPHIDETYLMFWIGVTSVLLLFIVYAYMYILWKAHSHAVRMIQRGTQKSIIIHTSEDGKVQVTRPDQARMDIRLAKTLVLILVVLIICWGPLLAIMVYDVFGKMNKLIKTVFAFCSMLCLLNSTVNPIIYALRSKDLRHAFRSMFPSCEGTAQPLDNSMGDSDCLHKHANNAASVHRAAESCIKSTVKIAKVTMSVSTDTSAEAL

As for `CCN(CC)c1ccc(CCNC(=O)c2cc3cc(Cl)ccc3[nH]2)cc1` [Compound 45, 5-Chloro-N-{2-[4-(diethylamino)phenyl]ethyl}-1H-indole-2-carboxamide], at human CB1 receptor [1], the “fold more potent than compound 1 (CB1 IC50)” value is ~10 fold; the “fold more potent than compound 3 (CB1 IC50)” value is ~ 2.5 fold and 2.5 fold; the “fold more potent than compound 17 (CB1 IC50)” value worked out at 6 fold. Further, the “Effect on Emax of agonist CP55,940” value on human CB1 receptor [2] is on record as “dose-dependently decreased the Emax”. In the case of `CCCN(CCC)c1ccc(CCNC(=O)c2[nH]c3ccc(Cl)cc3c2CC)cc1` [Compound 18, 5-Chloro-N-{2-[4-(dipropylamino)phenyl]ethyl}-3-ethyl-1H-indole-2-carboxamide], the inhibition (in general, the change of the read-out against control, counted positive when it falls) at 10 µM on human CB2 receptor is -37.4 ± 6.8%. As to `CCN(CC)c1ccc(CCNC(=O)c2[nH]c3ccc(F)cc3c2C)cc1` [Compound 43, 5-Fluoro-N-{2-[4-(diethylamino)phenyl]ethyl}-3-methyl-1H-indole-2-carboxamide], the inhibition at 10 µM at human CB2 receptor is -21.8 ± 6.5%. Turning to `CCc1c(C(=O)NCCc2ccc(C(C)(C)C)cc2)[nH]c2ccc(Cl)cc12` [Compound 27, 5-Chloro-N-[2-(4-tert-butylphenyl)ethyl]-3-ethyl-1H-indole-2-carboxamide], at human CB2 receptor, the inhibition at 10 µM was -18 ± 35.4%. Still for that read-out and setting: the same measure for `CCc1c(C(=O)N2CCN(c3ccc(Cl)cc3)CC2)[nH]c2ccc(Cl)cc12` [Compound 37, 5-Chloro-2-[4-(4-chlorophenyl)piperazine-1-carbonyl]-3-ethyl-1H-indole]: -31.1 ± 18.8%. With `CCc1c(C(=O)NCCc2ccc(N3CCCCC3)cc2)[nH]c2ccc(F)cc12` [Compound 46, 5-Fluoro-3-ethyl-N-{2-[4-(piperidin-1-yl)phenyl]ethyl}-1H-indole-2-carboxamide], the inhibition at 10 µM on human CB2 receptor is -33.1 ± 16.3%. `CCc1c(C(=O)NCCc2ccc(N(CC)CC)cc2)[nH]c2ccc(Cl)cc12` [Compound 17, 5-Chloro-N-{2-[4-(diethylamino)phenyl]ethyl}-3-ethyl-1H-indole-2-carboxamide]: on human CB1 receptor [1], the “fold more potent than compound 1 (CB1 IC50)” value worked out at 2 fold. `CCCCCCNc1ccc(CCNC(=O)c2[nH]c3ccc(Cl)cc3c2CC)cc1` [Compound 19, 5-Chloro-N-{2-[4-(hexylamino)phenyl]ethyl}-3-ethyl-1H-indole-2-carboxamide]: the inhibition at 10 µM on human CB2 receptor is -35 ± 4.6%.

For the compound `CCN(CC)c1ccc(CCNC(=O)c2cc3cc(F)ccc3[nH]2)cc1` [Compound 44, 5-Fluoro-N-{2-[4-(diethylamino)phenyl]ethyl}-1H-indole-2-carboxamide], the inhibition at 10 µM at human CB2 receptor is -23.8 ± 5.2%.

For the compound `CCc1c(C(=O)NCCc2ccc(N(CC)CC)cc2)[nH]c2ccc(F)cc12` [Compound 42, 5-Fluoro-N-{2-[4-(diethylamino)phenyl]ethyl}-3-ethyl-1H-indole-2-carboxamide], the inhibition at 10 µM on human CB2 receptor was -25.7 ± 10.7%. `CCc1c(C(=O)NCCc2ccc(N3CCCCC3)cc2)[nH]c2ccc(Cl)cc12` [Compound 1, Org27569]: in the assay on rats [3], the “Cue- and drug-induced reinstatement of cocaine- and methamphetamine-seeking behavior” value is “dose-related attenuation”. In addition, the “Pharmacological selectivity against over forty GPCRs” value in the assay on over forty GPCRs is “high pharmacological selectivity”. Besides, in the assay with rats [4], the “Effect in catalepsy and antinociception” value was “negative results”; the “Effect on hypothermic effects of CB1 receptor agonists CP55940 and anandamide” value was “attenuated the hypothermic effects”. In addition, the inhibition at 10 µM on human CB2 receptor is -16.4 ± 1.8%. In addition, in the assay with mice, the “Anorectic effect, mechanism” value was “anorectic effect through non-CB1 specific mechanisms” and the “Effect on CB1 agonist-induced effects (antinociception, catalepsy, hypothermia)” value is reported as “did not enhance or block”. Also, the “Effect on Emax of agonist CP55,940” value at human CB1 receptor [2] is listed as “dose-dependently decreased the Emax”. With `CCc1c(C(=O)N2CCN(c3ccccc3)CC2)[nH]c2ccc(Cl)cc12` [Compound 36, 5-Chloro-3-ethyl-2-(4-phenylpiperazine-1-carbonyl)-1H-indole], the inhibition at 10 µM on human CB2 receptor is -28 ± 25.9%.

For the compound `CCc1c(C(=O)Nc2cccc(-c3cccc(N(C)C)n3)c2)[nH]c2ccc(Cl)cc12` [Compound 35, 5-Chloro-N-{3-[6-(dimethylamino)pyridin-2-yl]phenyl}-3-ethyl-1H-indole-2-carboxamide], on human CB2 receptor, the inhibition at 10 µM was -19.2 ± 11.5%. With `CCc1c(C(=O)NCCc2ccc(N(C)C)cc2)[nH]c2ccc(F)cc12` [Compound 3, Org27759, reference compound], the inhibition at 10 µM on human CB2 receptor is -20.4 ± 2.4%. In addition, at human CB1 receptor [2], the “Effect on Emax of agonist CP55,940” value is on record as “dose-dependently decreased the Emax”. For `CCc1c(C(=O)NCCc2ccc(OC)cc2)[nH]c2ccc(Cl)cc12` [Compound 26, 5-Chloro-N-[2-(4-methoxyphenyl)ethyl]-3-ethyl-1H-indole-2-carboxamide], on human CB2 receptor, the inhibition at 10 µM is -11.2 ± 19.6%. For `CCc1c(C(=O)NCCc2ccc(N(C)C)cc2)[nH]c2ccc(Cl)cc12` [Compound 16, 5-Chloro-N-{2-[4-(dimethylamino)phenyl]ethyl}-3-ethyl-1H-indole-2-carboxamide], the inhibition at 10 µM at human CB2 receptor was -12.7 ± 2.8%.
